Data set [1] deals with Blood. In words: Drug uptake in wild type C57BL/6 mouse blood at 400 KBq/g, iv measured at 90 mins by PET analysis. It is filed as ADME, organism-based. The conditions noted are these: in vivo, 1.5 h. In a few lines:
(§1)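 Male C57BL/6 wild-type mice, 13 weeks old, 21−26 g (n = 4), anaesthetised with isoflurane/O₂. 18F tracer given as a tail-vein bolus of 400 kBq/g in 100 μL, flushed with 100 μL saline. Dynamic list-mode PET was acquired, with CT-defined volumes of interest over the organs. Uptake was expressed as counts/mL in the VOI divided by total mouse counts ×100 (%ID/mL). Time-activity curves ran 0−90 min p.i.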

In data set [2] the test system is Lung. Description: Drug uptake in wild type C57BL/6 mouse lung at 400 KBq/g, iv measured at 20 mins by PET/CT analysis. It counts as ADME, organism-based. The conditions noted are these: in vivo. In a few lines:
as §1

For data set [3], the system named is Lung. Description: Drug uptake in wild type C57BL/6 mouse lung at 400 KBq/g, iv measured at 90 mins by PET/CT analysis. It is filed as ADME, organism-based. The conditions noted are these: in vivo, 1.5 h. The gist of the method:
as §1

Data set [4] relates to Liver. In words: Drug uptake in wild type C57BL/6 mouse liver at 400 KBq/g, iv measured at 10 mins by PET/CT analysis. It is filed as ADME, organism-based. The conditions noted are these: in vivo. In a few lines:
as §1

Data set [5] relates to Bone. Description: Drug uptake in wild type C57BL/6 mouse bone at 400 KBq/g, iv measured at 90 mins by PET/CT analysis. The conditions noted are these: in vivo, 1.5 h. It is filed as ADME, organism-based, Bone element. In a few lines: as §1
Data set [6] relates to Kidney. In words: Drug uptake in wild type C57BL/6 mouse kidney at 400 KBq/g, iv measured at 90 mins by PET/CT analysis. It is filed as ADME, organism-based. The conditions noted are these: in vivo, 1.5 h. In a few lines: as §1
Data set [7] can be described thus: Drug uptake in wild type C57BL/6 mouse myocardium at 400 KBq/g, iv measured at 10 mins by PET/CT analysis. It counts as ADME, organism-based. The conditions noted are these: in vivo. In a few lines: as §1
Data set [8] deals with Mus musculus. Description: Drug uptake in wild type C57BL/6 mouse body parts at 400 KBq/g, iv measured at 90 mins by PET/CT analysis. It counts as ADME, organism-based. Particulars: in vivo, 1.5 h; call rule not given here. In a few lines:
as §1

The subject of data set [9] is Spleen. Description: Drug uptake in wild type C57BL/6 mouse spleen at 400 KBq/g, iv measured at 10 mins by PET/CT analysis. It is filed as ADME, organism-based. The conditions noted are these: in vivo. In a few lines:
as §1

For data set [10], the target named is Sphingosine 1-phosphate receptor 3 (Homo sapiens) (UniProt Q99500). In words: Agonist activity at human S1P3 receptor overexpressed in CHO cells assessed as p44/42 MAPK phosphorylation at 1 uM by Western blot analysis. It is filed as cell-based. The conditions noted are these: TDE = time-dependent effect. The gist of the method:
(§2)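 Stably transfected CHO cells overexpressing human S1P1 or S1P3 receptor, serum-starved overnight, then stimulated with test compounds alongside S1P in the same experiment for the indicated times. Cells lysed and lysates resolved on 12% SDS-PAGE gels for Western blot read-out.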
Background: In western blotting, separated proteins are transferred to a membrane and probed.

The target of data set [11] is Sphingosine 1-phosphate receptor 1 (Homo sapiens) (UniProt P21453). Description: Agonist activity at human S1P1 receptor overexpressed in CHO cells assessed as p44/42 MAPK phosphorylation at 1 uM by Western blot analysis. It is filed as cell-based. The conditions noted are these: TDE = time-dependent effect. In a few lines:
as §2

Data set [12] relates to Serum. Description: Metabolic stability in human serum assessed as retention time at 8.7 MBq at 37 degC after 90 mins by HPLC analysis. It counts as ADME, cell-free. The conditions noted are these: 1.5 h. The gist of the method:
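Formulated 18F tracer (20 μL, 8.7 MBq) was added to 200 μL human serum and incubated at 37 °C. Samples were taken at 10, 30, 60 and 90 min and quenched in MeOH/CH₂Cl₂ 1:1. After centrifugation, supernatants were analysed by C18 radio-HPLC (10−90% CH₃CN/0.1% TFA gradient over 15 min, 1.0 mL/min, 254 nm).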

Data set [13] relates to Spleen. Description: Drug uptake in wild type C57BL/6 mouse spleen at 400 KBq/g, iv measured at 30 mins by PET/CT analysis. It is filed as ADME, organism-based. Particulars: in vivo, 0.5 h. The gist of the method:
as §1

In data set [14] the test system is Mus musculus. In words: In vivo inhibition of S1P1 receptor in mouse assessed as peripheral blood B cells at 1.25 mg/kg, ip after 24 hrs by flow cytometric analysis (reference value: 4.72 +/- 0.53 10^6/ml). It is filed as functional. The conditions noted are these: route intraperitoneal. (A flow cytometer gives signals particle by particle.)
Data set [15] has as its system Mus musculus. In words: In vivo inhibition of S1P1 receptor in mouse assessed as reduction of peripheral blood CD4+ cells at 1.25 mg/kg, ip after 24 hrs by flow cytometric analysis relative to control.
Data set [16] concerns Mus musculus. Description: In vivo inhibition of S1P1 receptor in mouse assessed as peripheral blood WBC at 1.25 mg/kg, ip after 24 hrs by flow cytometric analysis (reference value: 8.94 +/- 0.59 10^6/ml). The conditions noted are these: route intraperitoneal. It is filed as functional.
Data set [17] concerns Mus musculus. In words: In vivo inhibition of S1P1 receptor in mouse assessed as peripheral blood CD8+ cells at 1.25 mg/kg, ip after 24 hrs by flow cytometric analysis (reference value: 0.48 +/- 0.05 10^6/ml). It is filed as functional. Particulars: route intraperitoneal.
Data set [18] concerns Mus musculus. In words: In vivo inhibition of S1P1 receptor in mouse assessed as reduction of peripheral blood CD8+ cells at 1.25 mg/kg, ip after 24 hrs by flow cytometric analysis relative to control. It counts as functional. The conditions noted are these: in the assay text read “CD4+ cells” for “CD8+ cells”, route intraperitoneal. In a few lines: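 Compound given intraperitoneally at 1.25 mg/kg in 0.9% NaCl (0.2 mg/mL); blood taken retro-orbitally into EDTA after 24 h. Lymphocytes counted by flow cytometry after red-cell lysis and compared with untreated mice. Mean ± SEM, n ≥ 3 independent experiments; p < 0.05 versus control.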

Chain of Sphingosine 1-phosphate receptor 1 (Homo sapiens) (P21453 whole entry): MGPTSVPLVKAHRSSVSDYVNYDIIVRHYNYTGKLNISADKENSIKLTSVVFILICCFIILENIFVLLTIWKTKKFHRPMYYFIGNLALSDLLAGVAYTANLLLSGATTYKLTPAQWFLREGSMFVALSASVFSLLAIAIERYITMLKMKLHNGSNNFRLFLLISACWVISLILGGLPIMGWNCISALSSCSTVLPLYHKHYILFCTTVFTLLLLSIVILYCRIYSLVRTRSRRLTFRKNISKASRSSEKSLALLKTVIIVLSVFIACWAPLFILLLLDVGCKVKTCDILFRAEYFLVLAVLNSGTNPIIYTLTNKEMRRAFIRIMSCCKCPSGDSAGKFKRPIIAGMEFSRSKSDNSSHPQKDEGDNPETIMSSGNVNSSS
Chain of Sphingosine 1-phosphate receptor 3 (Homo sapiens) (Q99500 whole entry): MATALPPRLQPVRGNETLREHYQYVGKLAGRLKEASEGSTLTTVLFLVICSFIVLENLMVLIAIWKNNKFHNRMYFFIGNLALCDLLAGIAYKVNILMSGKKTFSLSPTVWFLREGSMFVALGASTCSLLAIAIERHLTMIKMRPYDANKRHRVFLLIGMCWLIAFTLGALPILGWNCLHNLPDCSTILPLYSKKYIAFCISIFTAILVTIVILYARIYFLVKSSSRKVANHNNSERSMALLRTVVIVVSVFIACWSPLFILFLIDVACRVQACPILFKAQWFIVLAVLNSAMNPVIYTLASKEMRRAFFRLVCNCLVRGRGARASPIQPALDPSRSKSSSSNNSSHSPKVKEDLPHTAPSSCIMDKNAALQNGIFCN

With `NC(CO)(CO)CCc1ccc(CCCCCC[18F])cc1`, the Drug uptake is 4 %ID/ml in data set [1]; 5 %ID/ml in data set [2]; 4 %ID/ml in data set [3]; 25 %ID/ml in data set [4]; “Not Active” in data set [5]; 20 %ID/ml in data set [6]. In addition, the results for the Drug uptake in [7], in data set [8] and in data set [9] were 8 %ID/ml, “Not Active” and 7 %ID/ml, respectively.

As for `CCCCCCCCCCCCC/C=C/[C@@H](O)[C@@H](N)COP(=O)(O)O`, the Activity entry in [10] and in data set [11] was “tde” throughout.

On to `NC(CO)(CO)CCc1ccc(CCCCCCCC[18F])cc1`, for which, in [12], the Retention_time is 11.15 min. The Drug uptake is listed as 4 %ID/ml in data set [1]; 6.4 %ID/ml in data set [2]; 4.8 %ID/ml in data set [3]; 7.8 %ID/ml in data set [13]; 25 %ID/ml in data set [4]; “Not Active” in data set [5]. Besides, the Drug uptake is 20 %ID/ml in data set [6], 8.6 %ID/ml in data set [7] and “Not Active” in data set [8].

As a reminder, the inhibition in vivo is the drop in the measured response relative to a control, in per cent. Turning to `NC(CO)(CCc1ccc(CCCCCCCCF)cc1)COP(=O)(O)O` (stereo not given), the Activity is 1.05 ×10⁶ /ml in data set [14]; 3.93 ×10⁶ /ml in data set [16]; “tde” in data set [10]; “tde” in [11]; 0.14 ×10⁶ /ml in data set [17]. The inhibition in vivo at 1.25 mg/kg in data set [15] stood at 89%.

In the case of `NC(CO)(CO)CCc1ccc(CCCCCCCCF)cc1`, the Activity is recorded as 1.03 ×10⁶ /ml in data set [14], 3.04 ×10⁶ /ml in [16] and 0.03 ×10⁶ /ml in data set [17]. The inhibition in vivo at 1.25 mg/kg in data set [18] was found to be 95%.

On to `NC(CO)(CO)CCc1ccc(CCCCCCF)cc1`, for which the Activity is on record as 2.23 ×10⁶ /ml in data set [14], 4.91 ×10⁶ /ml in data set [16] and 0.25 ×10⁶ /ml in [17]. In addition, in data set [18], the inhibition in vivo at 1.25 mg/kg was 59%.

The record behind these values is ChEMBL document CHEMBL3421528, “Synthesis and evaluation of fluorinated fingolimod (FTY720) analogues for sphingosine-1-phosphate receptor molecular imaging by positron emission tomography” (J Med Chem, 2015).
